Compound activity: PubChem, Sanford-Burnham Center for Chemical Genomics
This is a sample that favours compounds with a hit; in the whole collection about 0.64% have one here.
PMI act hi M6P – activators of human phosphomannose isomerase at near-saturating mannose 6-phosphate | P34949 | coupled PMI enzyme assay, resazurin fluorescence, 20 min; hits give high values; 1 = untreated enzyme, 0 = substrate-free blank | activation factor at 20 µM | 190,000 tested, 0.34% active | AID 1216;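 active = activation factor of 2 or more at 20 µM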
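Test system: human phosphomannose isomerase with PGI, G6PDH, diaphorase coupling enzymes; amount: 15 ng/mL PMI; incubation: enzyme reaction with compound 20 min at room temperature; technique: resorufin fluorescence (Ex 544/Em 590 nm) from resazurin via diaphorase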
PMI act – activators of human phosphomannose isomerase; AID 1214; purified human PMI, coupled resazurin fluorescence, 20 min; hits give high values; 1 = vehicle control, 0 substrate-free wells; activation factor at 20 µM; 190,000 tested, 0.005% active;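 active = activation factor of 2 or more at 20 µM, relative to plate controls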
TNAP inh noacc – TNAP (human) inhibition, acceptor-free conditions | P05186 | purified TNAP, CDP-star luminescence, 30 min | inhibition, % at 20 µM | 200,000 tested, 0.26% active;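 active = tissue-nonspecific alkaline phosphatase inhibition above about 50% at 20 µM in the single-dose screen, limit read from the data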
Target sequence (P05186 whole entry, looked up): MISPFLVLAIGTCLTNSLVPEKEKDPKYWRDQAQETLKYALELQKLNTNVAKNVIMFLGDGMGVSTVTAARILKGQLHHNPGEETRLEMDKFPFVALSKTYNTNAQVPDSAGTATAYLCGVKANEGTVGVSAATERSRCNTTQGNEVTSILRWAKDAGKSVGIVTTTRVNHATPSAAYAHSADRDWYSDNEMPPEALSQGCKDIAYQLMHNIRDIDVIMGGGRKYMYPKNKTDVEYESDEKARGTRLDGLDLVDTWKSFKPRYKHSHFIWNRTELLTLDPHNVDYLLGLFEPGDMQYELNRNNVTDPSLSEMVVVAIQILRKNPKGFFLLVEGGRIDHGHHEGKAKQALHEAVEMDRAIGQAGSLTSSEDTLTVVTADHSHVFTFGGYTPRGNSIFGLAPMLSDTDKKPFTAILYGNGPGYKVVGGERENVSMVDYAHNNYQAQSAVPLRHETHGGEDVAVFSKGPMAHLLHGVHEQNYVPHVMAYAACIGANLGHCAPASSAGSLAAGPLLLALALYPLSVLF
TNAP act hi DEA – activators of human TNAP at high phosphate acceptor concentration; P05186; purified TNAP, CDP-star luminescence, 1 M DEA, 30 min; hits give high values; 0 = EDTA background, 1 = DMSO-only activity; activation factor at 20 µM; 200,000 tested, under 10 active; AID 1136;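 active = activation factor at least 2 at 20 µM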
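system = human TNAP | amount = enzyme diluted 1/800 final | reagent = 100 µM CDP-star substrate | signal = luminescent substrate turnover signal | dosing = one dose, 20 µM | benchmarks = EDTA negative control, DMSO positive control | measure = activation factor | timing = 30 min reaction, room temperature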
TNAP inh hiacc – TNAP (human) inhibition, high acceptor; P05186; purified TNAP, CDP-star luminescence, 1 M DEA; inhibition, % at 20 µM; 200,000 tested, 0.03% active; AID 1135;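 active = over 50% inhibition of tissue-nonspecific alkaline phosphatase at 20 µM in the single-dose screen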
Each line names hits and unclear results; the compound was inactive in the other large screens.

Cc1ccc(N2NC3(CCN(C(N)=O)CC3)NC2=O)cc1	PMI act hi M6P 2.3
Cc1ccc2cc3c(N)c(C(=O)N4CCOCC4)sc3nc2c1	none
CCOC(=O)c1cc(NC(=O)Nc2cc(C)ccn2)c(C)nc1C	none
Cc1[nH]nc2c1C(=O)CC(C)(C)C2	TNAP inh noacc 55
CCCc1nn(C(=O)c2ccccc2)c2c1C(=O)CC(C)(C)C2	TNAP inh noacc 52
O=C(N/N=C/c1ccccc1C(=O)O)c1cc(-c2ccc3c4c(cccc24)CC3)n[nH]1	TNAP inh noacc 74
O=C(NCCCN1CCOCC1)c1coc2ccccc2c1=O	none
Cn1c(=S)[nH]c2ccccc21	none
Cn1ccc(=S)c2ccccc21	PMI act hi M6P 2.2
CN(C)c1ccc(CNc2nc(-c3ccccc3)nn2S(C)(=O)=O)cc1	none
CCCSc1n[nH]c(NC(C)=O)n1	TNAP inh noacc 96
CC(C)CCOc1ccc(C(=O)N2CCCC2C(=O)O)cc1 (configuration not stated)	none
COc1ccccc1N/N=C/c1c(CO)cnc(C)c1O	PMI act hi M6P 2.1
Cc1ccc(S(=O)(=O)N/N=C\c2ccc([N+](=O)[O-])o2)cc1	PMI act hi M6P 2.1
C(=N\Nc1ccccc1)/c1ccc(N2CCOCC2)cc1	PMI act hi M6P 2.2
O=C(c1ccco1)N1CCN(S(=O)(=O)N2CCOCC2)CC1	none
Cc1cc(C(F)(F)F)nc(SCCN2CCOCC2)c1C#N	PMI act hi M6P 2.2
O=C(CN1C(=O)c2ccccc2C1=O)Nc1ccc(S(=O)(=O)N2CCOCC2)cc1	none
COC(=O)C1=NN(C(C)=O)C2(CC(=O)N(c3cc(C)cc(C)c3)C2=O)C1 (configuration not stated)	none
CCOC(=O)C1=C(C)NC2=C(C(=O)CC(C)(C)C2)C1c1ccc(N(C)C)cc1 (configuration not stated)	none
COc1ccc(CCn2c(C)cc(C(=O)CCl)c2C)cc1OC	none
CCS(=O)(=O)n1nc(-c2ccccc2)nc1SC	TNAP inh noacc 54
CC[n+]1c(/C=C(/C)SC)sc2ccccc21	none
O=C(O)c1cccc(Cn2c(Cl)c(/C=N/Nc3ccccc3)sc2=O)c1	PMI act hi M6P 2.5
Cc1c(Cl)ccc2c(C(=O)NC(C)c3ccncc3)cc(-c3ccncc3)nc12 (configuration not stated)	none
CNc1nnc(-c2cc3ccccc3oc2=O)s1	none
Cc1noc(C)c1COc1ccc(C(=O)OC(C)C(=O)Nc2ccc(S(=O)(=O)N3CCOCC3)cc2)cc1 (configuration not stated)	none
CN1CCN(S(=O)(=O)c2ccc(NC(=S)NC(=O)C(C)(C)C)cc2)CC1	none
O=C(N/N=C/c1ccccc1)c1cc(-c2ccc3c(c2)OCO3)n[nH]1	TNAP inh noacc 66
CCSc1nnc(CNC(=O)C23CC4CC(CC(C4)C2)C3)n1C1CCCCC1	none
Oc1ccc(N=Nc2n[nH]c(-c3ccc(Cl)cc3)n2)cc1	TNAP inh noacc 69
CCOC(=O)c1cc(NC(=O)Nc2nc3ccccc3s2)c(C)nc1C	TNAP inh noacc 58
Cc1ccc(NC(=O)C2CCN(S(=O)(=O)c3cnc[nH]3)CC2)nc1	none
Nc1nc(-c2ccc(Cl)cc2)nn1C(=O)c1cccnc1	TNAP inh noacc 58
CCCc1nn(-c2cc(Cl)ccc2OC)c2c1C(=O)CC(C)(C)C2	none
COC(=O)C1CCN(C(=O)C2CCCCC2)CC1	none
CN(C)S(=O)(=O)c1ccc(NC(=O)N2CCN(c3ccccc3)CC2)cc1	none
COC(=O)c1ccc(S(=O)(=O)N2CCCCCC2)cc1	none
Cc1ccc(NC(=O)C2CCN(S(=O)(=O)c3c(C)n[nH]c3C)CC2)nc1	TNAP inh noacc 55
O=C(CN1CCN(Cc2ccccc2)CC1)c1ccc(Br)cc1	PMI act hi M6P 2.4
CCc1nnc(NCC(=O)N2CCc3ccccc32)s1	PMI act hi M6P 2.2
COc1ccc(C(=O)N/N=C/c2c(CO)cnc(C)c2O)cc1	none
COc1ccc(NC(=O)NC23CC4(C)CC(C)(CC(C)(C4)C2)C3)cc1OC	none
O=C(Nc1ccc(-c2cn3ccccc3n2)cc1)c1cccs1	none
Cc1nc2sc(C(N)=O)c(N)c2c(C)c1CC(=O)c1ccccc1	PMI act hi M6P 2
Cc1[nH]nc2c1/C(=N\O)CC(C)(C)C2	none
Oc1ccc(C2=Nn3c(nnc3-c3ccco3)SC2)cc1O	TNAP inh noacc 91
COc1ccccc1CNN	PMI act hi M6P 2.2
CC1CCc2cc(F)ccc2N1C(=O)CCl (configuration not stated)	none
Cc1c(C(C)(C)C)c(C=S)n2ccccc12	PMI act hi M6P 2
COC(=O)[C@@]1(Cc2ccc(OC)cc2)[C@H]2c3cc(C(=O)N4CCCC4)n(CCSCCO)c3C[C@H]2CN1C(=O)c1ccccc1	none
CCc1n[nH]c2c1/C(=N/O)CCC2	none
COc1cc(C(=O)NNC(=S)NCc2ccco2)cc(OC)c1OC	none
CN(CC(=O)Nc1ccc(N2CCOCC2)cc1)CC(=O)Nc1ccc(Cl)cc1[N+](=O)[O-]	none
CCOc1ccccc1N1CC(C(=O)Nc2c(C)n(C)n(-c3ccccc3)c2=O)CC1=O (configuration not stated)	none
Cc1ccccc1N1Cc2ccccc2C1	PMI act hi M6P 2.2
O=C(C[n+]1ccc(C(=O)N/N=C/c2ccc(O)cc2)cc1)c1ccccc1	TNAP inh noacc 51
CC1SC(C)C(=O)N(CC(=O)NC2CCCCC2)C1=O (configuration not stated)	none
CC(=O)/C(=N/Nc1cccc(C)c1)N1CCOCC1	PMI act hi M6P 2.2
CN1CCC(N(C)C(=O)c2cc(=O)c3ccccc3o2)CC1	none
O=C(O)CC(c1ccccc1)n1cccc1 (configuration not stated)	PMI act hi M6P 2
O=C(CSc1n[nH]c(-c2ccccc2Br)n1)NC(=O)NCc1ccco1	TNAP inh noacc 82
COc1ccccc1-c1nnc(NC(C)=O)s1	none
O=c1[nH]c2cc(Cl)ccc2n1-c1ccccc1	TNAP inh noacc 69
Cc1cccc(C)c1N1CCN(C(=O)N2CCCCC2)CC1	PMI act hi M6P 2
O=C(N/N=C/c1ccncc1)c1cccc(N/N=C/c2ccncc2)c1	none
Cc1ccc(S(=O)(=O)NCCc2ccncc2)cc1C	none
O=C(CCc1ccccc1)Nc1cc(Cl)ccc1O	none
COc1ccc(/C=N/NC(=O)c2cc(C34CC5CC(CC(C5)C3)C4)[nH]n2)cc1OC	TNAP inh noacc 86
O=C1/C(=C/c2ccc(O)cc2)SC(=S)N1Cc1cccnc1	TNAP inh hiacc 63
CC1CC(C)(C)NC(=S)N1CCCC(=O)NCCc1ccc(Cl)cc1 (configuration not stated)	none
COc1ccc(-c2[nH]ncc2C=O)cc1	TNAP inh noacc 70
